Measurements: ChEMBL document CHEMBL3352380, “Development of benzo[d]oxazol-2(3H)-ones derivatives as novel inhibitors of Mycobacterium tuberculosis InhA” (Bioorg Med Chem, 2014)
≈ marks a conversion by molar mass, not a printed value.

Experiments:
[1] = target: T1, Enoyl-[acyl-carrier-protein] reductase [NADH] (Mycobacterium tuberculosis) (UniProt P9WGR1); assay: Inhibition of Mycobacterium tuberculosis recombinant His6-tagged InhA expressed in Escherichia coli BL21(DE3) using 2-trans-decenoyl-CoA as substrate at 10 uM incubated for 2 hrs prior to substrate addition by spectrophotometry
T1 sequence (whole entry): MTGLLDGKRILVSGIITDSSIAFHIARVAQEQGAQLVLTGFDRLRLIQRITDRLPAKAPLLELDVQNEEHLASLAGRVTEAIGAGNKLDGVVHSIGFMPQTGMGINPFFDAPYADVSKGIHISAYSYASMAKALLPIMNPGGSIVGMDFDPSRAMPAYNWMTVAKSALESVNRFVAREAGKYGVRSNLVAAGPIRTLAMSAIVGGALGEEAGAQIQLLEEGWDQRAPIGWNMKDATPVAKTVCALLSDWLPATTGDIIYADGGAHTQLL
How it was run: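 His6-InhA expressed in E. coli BL21(DE3) with 0.1 mM IPTG at 18 °C and purified on Ni-NTA. 70 nM enzyme pre-incubated 2 h with inhibitor at 10 µM in 30 mM PIPES, 150 mM NaCl, pH 6.8, 0.5% DMSO, 25 °C. Reaction started with DD-CoA plus NADH and followed at 340 nm. Initial velocity compared with a no-ligand control; triplicate.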

[2] = target: T2, Enoyl-[acyl-carrier-protein] reductase [NADH] (Mycobacterium tuberculosis, UniProt P9WGR1); assay: Inhibition of Mycobacterium tuberculosis recombinant His6-tagged InhA expressed in Escherichia coli BL21(DE3) using 2-trans-decenoyl-CoA as substrate incubated for 2 hrs prior to substrate addition by spectrophotometry
T2 sequence (P9WGR1 whole entry): T1 sequence (whole entry)

[3] = tested on: Mycobacterium tuberculosis; assay: Antimicrobial activity against Mycobacterium tuberculosis H37Rv ATCC 27294 after 28 days by two-fold agar dilution method; format: functional; conditions: H37Rv ATCC 27294, 672 h
How it was run: (§1)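 Two-fold serial dilutions in Middlebrook 7H11 agar with OADC supplement, final 50 to 0.78 µg/mL. Inoculum from fresh 7H11/OADC slants, adjusted to 1 mg/mL wet weight in 0.05% Tween 80 saline and diluted 10^-2 (~10^7 cfu/mL), spotted onto drug-containing agar tubes. Incubated at 37 °C; MIC is the lowest concentration inhibiting growth, read at 28 days.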

[4] = tested on: Mycobacterium tuberculosis; assay: Antimicrobial activity against Mycobacterium tuberculosis H37Rv ATCC 27294 after 28 days by two-fold agar dilution method in presence of verapamil; format: functional; conditions: H37Rv ATCC 27294, 672 h; how it was run: as §1
[5] = tested on: Mycobacterium tuberculosis; assay: Antimicrobial activity against Mycobacterium tuberculosis H37Rv ATCC 27294 after 28 days by two-fold agar dilution method in presence of piperine; format: functional; conditions: H37Rv ATCC 27294, 672 h; how it was run: as §1
[6] = Cytotoxicity against mouse RAW264.7 cells at 100 uM after 72 hrs by MTT assay; format: cell-based; conditions: read-out: INH
How it was run: (§2)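 RAW 264.7 macrophages exposed to compound for 72 h. Viability read as MTT conversion to formazan with a non-radioactive cell proliferation kit, reported as percentage growth inhibition.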

[7] = Cytotoxicity against mouse RAW264.7 cells at 50 uM after 72 hrs by MTT assay; format: cell-based; conditions: read-out: INH; how it was run: as §2
[8] = target: T1, Enoyl-[acyl-carrier-protein] reductase [NADH] (Mycobacterium tuberculosis)

Structure (SMILES) | inhibition [1] | IC50 [2] | MIC [3] | MIC [4] | MIC [5] | cytotoxicity at 72 h, 100 µM [6] | cytotoxicity at 72 h, 50 µM [7] | Tm [8]
O=C(Cn1c(=O)oc2ccccc21)Nc1ccc(Cl)c(Cl)c1 | 16.5% | > 25 µM |  |  |  |  |  | 
O=C(Cn1c(=O)oc2cc([N+](=O)[O-])ccc21)Nc1ccccc1 | 46.1% |  | 79.8 µM (≈ 25 µg/mL) | 19.9 µM | 9.97 µM | 26.4% | 18% | 
O=C(Cn1c(=O)oc2cc(Cl)ccc21)Nc1cc(C(F)(F)F)ccc1Cl | 40.1% |  | 61.7 µM (≈ 25 µg/mL) | 15.4 µM | 15.4 µM | 12.1% | 1.61% | 
O=C(Cn1c(=O)oc2ccccc21)Nc1nc2ccccc2s1 | 42.1% |  | 19.2 µM (≈ 6.25 µg/mL) | 9.6 µM | 9.6 µM | 59.6% | 43.5% | 
O=C(Cn1c(=O)oc2ccccc21)NCc1cccs1 | 26.1% |  | 21.7 µM (≈ 6.25 µg/mL) | 10.8 µM | 5.41 µM | 49.1% | 23.4% | 
O=C(Cn1c(=O)oc2cc(Cl)ccc21)Nc1ccccn1 | 51.6% |  | 82.3 µM (≈ 25 µg/mL) | 10.3 µM | 10.3 µM | 43.7% | 33% | 
O=C(Cn1c(=O)oc2cc(Cl)ccc21)NCc1cccs1 | 45.6% |  | 38.7 µM (≈ 12.5 µg/mL) | 9.64 µM | 9.64 µM | 53.6% | 20.3% | 
O=C(Cn1c(=O)oc2cc(Cl)ccc21)NCc1ccco1 | 47.5% |  | 40.8 µM (≈ 12.5 µg/mL) | 20.4 µM | 10.2 µM | 50.3% | 27.8% | 
O=C(Cn1c(=O)oc2cc([N+](=O)[O-])ccc21)Nc1nc2ccccc2s1 | 60.8% | 7.62 µM | 33.8 µM (≈ 12.5 µg/mL) | 33.8 µM | 33.8 µM | 56.1% | 22.7% | 
O=C(Cn1c(=O)oc2ccccc21)Nc1ccccn1 | 26.1% |  | 46.4 µM (≈ 12.5 µg/mL) | 4.64 µM | 9.28 µM | 28.4% | 20.2% | 
O=C(Cn1c(=O)oc2ccccc21)Nc1cccc(Cl)c1 | 17% | > 25 µM |  |  |  |  |  | 
O=C(Cn1c(=O)oc2cc([N+](=O)[O-])ccc21)NCc1ccco1 | 36.9% |  | 78.8 µM (≈ 25 µg/mL) | 39.4 µM | 39.4 µM | 60.1% | 26.8% | 
O=C(Cn1c(=O)oc2ccccc21)Nc1nc2ccc([N+](=O)[O-])cc2s1 | 45.1% |  | 33.8 µM (≈ 12.5 µg/mL) | 8.43 µM | 4.21 µM | 19.2% | 12.4% | 
O=C(Cn1c(=O)oc2cc([N+](=O)[O-])ccc21)Nc1cc(C(F)(F)F)ccc1Cl | 32.2% |  | 60.1 µM (≈ 25 µg/mL) | 15 µM | 30.1 µM | 31.6% | 12.8% | 
O=C(Cn1c(=O)oc2cc(Cl)ccc21)Nc1nc2ccccc2s1 | 58.2% | 8.9 µM | 17.4 µM (≈ 6.25 µg/mL) | 8.68 µM | 17.4 µM | 52.5% | 38.7% | 
O=C(Cn1c(=O)oc2cc(Cl)ccc21)Nc1ccccc1 | 28.2% |  | 82.6 µM (≈ 25 µg/mL) | 20.6 µM | 41.3 µM | 20.2% | 15.8% | 
CO[C@H]1/C=C/O[C@@]2(C)Oc3c(C)c(O)c4c(O)c(c(/C=N/N5CCN(C)CC5)c(O)c4c3C2=O)NC(=O)/C(C)=C\C=C\[C@H](C)[C@H](O)[C@@H](C)[C@@H](O)[C@@H](C)[C@H](OC(C)=O)[C@@H]1C [RIFAMPIN] |  |  | 0.15 µM (≈ 0.123 µg/mL) |  |  |  |  | 

Structure (SMILES) | inhibition [1] | IC50 [2] | MIC [3] | MIC [4] | MIC [5] | cytotoxicity at 72 h, 100 µM [6] | cytotoxicity at 72 h, 50 µM [7] | Tm [8]
O=C(Cn1c(=O)oc2ccccc21)Nc1cc(C(F)(F)F)ccc1Cl | 26.8% |  | 67.4 µM (≈ 25 µg/mL) | 33.7 µM | 16.9 µM | 15.4% | 12.3% | 
O=C(Cn1c(=O)oc2cc(Cl)ccc21)NCc1ccccn1 | 43.1% |  | 39.3 µM (≈ 12.5 µg/mL) | 4.91 µM | 4.91 µM | 40% | 36.1% | 
O=C(Cn1c(=O)oc2ccccc21)Nc1cc(Cl)ccc1Cl | 19.5% | 22.1 µM |  |  |  |  |  | 
O=C(Cn1c(=O)oc2ccccc21)Nc1ccccc1 | 32.4% |  | 46.6 µM (≈ 12.5 µg/mL) | 23.3 µM | 23.3 µM | 39.8% | 35.1% | 
O=C(Cn1c(=O)oc2cc([N+](=O)[O-])ccc21)Nc1nc2ccc([N+](=O)[O-])cc2s1 | 51.7% |  | 15 µM (≈ 6.25 µg/mL) | 3.75 µM | 3.75 µM | 39% | 14.8% | 
O=C(Cn1c(=O)oc2cc([N+](=O)[O-])ccc21)Nc1ncc([N+](=O)[O-])s1 | 82.4% | 5.12 µM | 17.1 µM (≈ 6.25 µg/mL) | 8.55 µM | 8.55 µM | 43.8% | 20.2% | 1.9 °C
O=C(Cn1c(=O)oc2ccccc21)NCc1ccccn1 | 42.2% |  | 88.2 µM (≈ 25 µg/mL) | 22.1 µM | 44.1 µM | 38.7% | 37.3% | 
O=C(Cn1c(=O)oc2cc([N+](=O)[O-])ccc21)NCc1ccccn1 | 68.1% | 8.23 µM | 76.2 µM (≈ 25 µg/mL) | 38.1 µM | 9.51 µM | 33.4% | 21.8% | 
O=C(Cn1c(=O)oc2cc([N+](=O)[O-])ccc21)NCc1cccs1 | 35.7% |  | 18.8 µM (≈ 6.25 µg/mL) | 18.8 µM | 18.8 µM | 41% | 36.5% | 
O=C(Cn1c(=O)oc2cc([N+](=O)[O-])ccc21)Nc1ccccn1 | 15.6% |  | 39.8 µM (≈ 12.5 µg/mL) | 19.9 µM | 9.94 µM | 47.3% | 38.6% | 
O=C(Cn1c(=O)oc2ccccc21)Nc1ncc([N+](=O)[O-])s1 | 48.1% |  | 78 µM (≈ 25 µg/mL) | 39 µM | 19.5 µM | 44.6% | 25% | 
CC[C@@H](CO)NCCN[C@@H](CC)CO [ETHAMBUTOL] |  |  | 7.64 µM (≈ 1.56 µg/mL) |  |  |  |  | 
NNC(=O)c1ccncc1 [ISONIAZID] |  |  | 0.72 µM (≈ 0.0987 µg/mL) |  |  |  |  | 
O=C(Cn1c(=O)oc2cc(Cl)ccc21)Nc1nc2ccc([N+](=O)[O-])cc2s1 | 48.6% |  | 30.9 µM (≈ 12.5 µg/mL) | 7.72 µM | 7.72 µM | 14.2% | 12.5% | 
O=C(Cn1c(=O)oc2ccccc21)NCc1ccco1 | 30.1% |  | 22.9 µM (≈ 6.25 µg/mL) | 22.9 µM | 22.9 µM | 33.8% | 32.8% | 
CC1COc2c(N3CCN(C)CC3)c(F)cc3c(=O)c(C(=O)O)cn1c23 (stereo not drawn) [OFLOXACIN] |  |  | 2.16 µM (≈ 0.781 µg/mL) |  |  |  |  | 
O=C(Cn1c(=O)oc2cc(Cl)ccc21)Nc1ncc([N+](=O)[O-])s1 | 72.6% | 6.82 µM | 17.6 µM (≈ 6.25 µg/mL) | 8.81 µM | 17.6 µM | 50.6% | 14.3% | 
